We go through one molecule from ChEMBL document CHEMBL4715793 (J Med Chem, 2016).

Calls of active or inactive are those of the source. No cut-off for these calls is given here.

For orientation: EC50 means the concentration at which the effect is half-maximal.

In series [1] the test system is Hepacivirus hominis. The experiment in a line: Inhibition of HCV NS3/4a protease.
In series [2] the test system is Hepatitis C virus. The experiment in a line: Synergistic antiviral activity against HCV J6/JFH/JC1 infected in human HuH7.5 cells assessed as inhibition of viral protein levels at 6.25 uM in presence of daclatasvir measured after 72 hrs by western blot analysis. Format: functional, organism-based. The note with it: Hepacivirus hominis. In a few lines:
(§1)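 Huh7.5 cells infected with HCV (45 IU/cell) and simultaneously treated with compound (6.25 μM) alone, DAA alone, or both. […] Intracellular protein analysed by Western blot at 72 h. At least triplicate, mean ± SD, Student's t test.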
Background: A western blot detects proteins with antibodies after separation by electrophoresis.

The test system of series [3] is Hepatitis C virus. In words: Synergistic antiviral activity against HCV J6/JFH/JC1 infected in human HuH7.5 cells assessed as inhibition of viral protein levels at 6.25 uM in presence of simeprevir measured after 72 hrs by western blot analysis. The note with it: Hepacivirus hominis. Type of series: functional, organism-based. In a few lines:
as §1

Series [4] relates to Hepatitis C virus. The experiment in a line: Synergistic antiviral activity against HCV J6/JFH/JC1 infected in human HuH7.5 cells assessed as combination index measured after 72 hrs in presence of sofosbuvir by Chou-Talalay method. Format: functional, Hepacivirus hominis.
The test system of series [5] is Hepatitis C virus. In words: Synergistic antiviral activity against HCV J6/JFH/JC1 infected in human HuH7.5 cells assessed as combination index measured after 72 hrs in presence of simeprevir by Chou-Talalay method. Type of series: functional, Hepacivirus hominis.
Series [6] can be described thus: Resistance ratio of EC50 for antiviral activity against HCV J6/JFH/JC1 harboring S282T mutant infected in human Huh7.5 cells to EC50 for antiviral activity against wild-type HCV J6/JFH/JC1 infected in human Huh7.5 cells. Format: functional.
Series [7] has as its system Hepatitis C virus. The experiment in a line: Antiviral activity against HCV J6/JFH/JC1 harboring D168V mutant infected in human Huh7.5 cells assessed as inhibition of viral replication measured after 72 hrs by qRT-PCR analysis. Type of series: functional, organism-based, Hepacivirus hominis. To be noted: J6/JFH/JC1, Huh7.5, 72 h.
For series [8], the system named is Hepatitis C virus. The experiment in a line: Antiviral activity against HCV J6/JFH/JC1 harboring A156T mutant infected in human Huh7.5 cells assessed as inhibition of viral replication measured after 72 hrs by qRT-PCR analysis. Type of series: functional, organism-based, Hepacivirus hominis. To be noted: J6/JFH/JC1, Huh7.5, 72 h.
Series [9] relates to Hepatitis C virus. The experiment in a line: Antiviral activity against wild-type HCV J6/JFH/JC1 infected in human Huh7.5 cells assessed as inhibition of viral replication measured after 72 hrs by qRT-PCR analysis. To be noted: J6/JFH/JC1, Huh7.5, 72 h. Format: functional, organism-based, Hepacivirus hominis. In a few lines: (§2)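 Huh7.5 cells seeded at 3 × 10^4/cm2 and incubated 24 h. Infected with wild-type HCVcc stock (45 IU/cell) with compound or solvent control added at the same time. After 72 h, intracellular RNA measured by one-step qRT-PCR and core protein by Western blot. EC50 by Reed & Muench method, mean ± SD from three independent experiments.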

The subject of series [10] is Hepatitis C virus. The experiment in a line: Antiviral activity against HCV infected in human HuH7.5 cells assessed as inhibition of viral protein level during early stage at 6.25 to 25 uM incubated for 2 hrs prior to compound washout followed by supplementation of fresh culture medium and measured after 72 hrs by Western blot analysis. Format: functional, organism-based. To be noted: Hepacivirus hominis; Huh-7; dose 6.25-25 µM. In a few lines: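 Huh7.5 cells seeded 24 h earlier, infected with HCV (150 IU/cell) with simultaneous compound or solvent control for 2 h. Cells washed with PBS and given fresh medium. Intracellular RNA (qRT-PCR) and protein (Western blot) extracted at 72 h.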

In series [11] the test system is Hepatitis C virus. The experiment in a line: Antiviral activity against HCV subgenomic replicon harboring I377-3'del.S infected in human GS4.3 cells assessed as inhibition of viral replication at 0.23 to 18.52 uM after 72 hrs by qRT-PCR analysis. Format: functional, organism-based. The note with it: Hepacivirus hominis, Liver, dose 0.23-18.52 µM. In a few lines:
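GS4.3 cells (Huh7 carrying HCV subgenomic replicon I377-3′del.S) seeded at 3 × 10^4/cm2, after 24 h treated with compound or solvent control. After 72 h intracellular RNA extracted and replicon RNA measured by qRT-PCR. Cytotoxicity checked by MTT at 72 h.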
For orientation: In antiviral work, replicon cells carry a viral genome segment that copies itself.

A further series relates to Huh7.5. The experiment in a line: Effect on CD36 expression level in human Huh7.5 cells at 6.25 to 25 uM by Western blot analysis. Type of series: functional, cell-based. To be noted: dose 6.25-25 µM.
The nature of series [12]: Selectivity index, ratio of CC50 for cytotoxicity against human Huh7.5 cells assessed as reduction in cell viability incubated for 72 hrs by MTT assay to EC50 for antiviral activity against HCV genotype 2a J6/JFH/JC1 infected in human Huh7.5 cells assessed as reduction in viral RNA levels measured after 72 hrs by qRT-PCR analysis. Format: toxicity, cell-based. To be noted: read-out: Ratio CC50/EC50. For orientation: Formazan colour is commonly taken as a measure of viable cells.

The nature of series [13]: Antiviral activity against HCV subtype 2a J6/JFH/JC1 infected in human Huh7.5 cells assessed as reduction in viral RNA levels measured after 72 hrs by qRT-PCR analysis. The note with it: Hepatitis C virus, J6/JFH/JC1, Huh7.5, 72 h.
The test system of series [14] is Hepatitis C virus. In words: Antiviral activity against wild-type HCV infected in human HuH7.5 cells assessed as reduction in viral protein levels at 6.25 to 100 uM measured after 72 hrs by Western blot assay. Format: functional, organism-based. To be noted: Hepacivirus hominis, dose 6.25-100 µM. In a few lines: as §2
The subject of series [15] is Hepacivirus hominis. In words: Inhibition of HCV NS5A.
The target in series [16] is T1, Chondroitin sulfate N-acetylgalactosaminyltransferase 1 (Homo sapiens) (UniProt Q8TDX6).
T1 sequence (whole entry): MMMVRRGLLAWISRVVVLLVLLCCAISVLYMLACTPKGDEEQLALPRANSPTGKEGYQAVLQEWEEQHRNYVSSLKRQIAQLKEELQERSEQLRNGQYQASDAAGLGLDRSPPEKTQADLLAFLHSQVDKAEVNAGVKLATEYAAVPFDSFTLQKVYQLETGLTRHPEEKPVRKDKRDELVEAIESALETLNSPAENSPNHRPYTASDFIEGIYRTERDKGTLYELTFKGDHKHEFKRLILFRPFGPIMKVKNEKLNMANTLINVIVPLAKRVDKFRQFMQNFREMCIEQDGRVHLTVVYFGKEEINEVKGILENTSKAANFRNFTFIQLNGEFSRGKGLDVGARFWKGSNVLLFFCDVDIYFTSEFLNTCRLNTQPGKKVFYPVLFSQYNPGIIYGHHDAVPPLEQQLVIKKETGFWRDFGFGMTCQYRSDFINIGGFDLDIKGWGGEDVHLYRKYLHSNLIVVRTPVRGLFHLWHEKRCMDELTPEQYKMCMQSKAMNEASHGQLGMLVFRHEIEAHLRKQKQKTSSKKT
The experiment in a line: Destabilization of CSGalNacT-1 in HCV infected human HuH7.5 cells assessed as reduction in CSGalNacT-1 mRNA levels at 6.25 to 100 uM measured after 72 hrs by qRT-PCR analysis. To be noted: dose 6.25-100 µM. In a few lines:
(§3)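 Huh7.5 cells infected with HCV (45 IU/cell) and exposed to compound for 72 h. CSGalNAcT-1 protein measured by Western blot and mRNA by qRT-PCR. Error bars are SD of three independent experiments.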

Series [17] has as its target T1, Chondroitin sulfate N-acetylgalactosaminyltransferase 1 (Homo sapiens). The experiment in a line: Destabilization of CSGalNacT-1 in HCV infected human HuH7.5 cells assessed as reduction in CSGalNacT-1 protein levels measured after 72 hrs by Western blot analysis. The note with it: dose 6.25-100 µM. In a few lines: as §3
The target is the same in series [18]. In words: Destabilization of CSGalNacT-1 in human Huh7.5 cells assessed as reduction in CSGalNacT-1 mRNA levels by gene chip assay. Type of series: cell-based.

For the molecule `COc1cc(/C=C/c2ccccc2)c(C(=O)O)c(O)c1CC=C(C)C`, the inhibition entry in the series on Hepacivirus hominis [1] and in the series on Hepacivirus hominis [15] was “inactive” in each case. Besides, the outcome (with Hepatitis C virus [2]; with Hepatitis C virus [3]; with Hepatitis C virus [14]; in series [18]) was Active. Further, the CI with Hepatitis C virus [4] is recorded as 0.693; in the series on Hepatitis C virus [5] it was 0.953. Moreover, the Ratio EC50 in series [6] is 2.8. The EC50 worked out at 3.8 µM with Hepatitis C virus [7], 6.44 µM with Hepatitis C virus [8], 3.03 µM with Hepatitis C virus [9] and 3.17 µM in series [13]. In addition, the outcome (with Hepatitis C virus [10]; in the series on Hepatitis C virus [11]; in the series with Huh7.5; in series [16]) was inactive. The selectivity ratio at 72 h in [12] came out at 40. For the same molecule, in series [17], the Activity entry was “Dose-dependent effect”.
